BB579 growth dn: growth inhibitors of yeast BB579 in restrictive medium, primary screen, yeast lifespan-shortening project, S. cerevisiae. OD615, 48 h. inhibition, % at 10 µM. actives 0.51% (n = 140,000). AID 804, 2007;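 active = inhibition above a set limit, 3 SD over the mean compound inhibition, cut at about 44% in these data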
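Material: Saccharomyces cerevisiae DeaD strain BB579, replicative lifespan model yeast; buffer or medium: CSMM-D restrictive synthetic medium containing dextrose (glucose); compound: 10 µM single dose, DMSO 0.25%; timing: 48 h compound exposure at 30 °C after 4 h preincubation; signal: turbidity as optical density at 615 nm; benchmarks: positive control amphotericin B 10 µg/mL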
Yeast life ext: compounds extending yeast replicative lifespan, primary screen, S. cerevisiae, OD615. S. cerevisiae growth with nicotinamide; deaD strain in restrictive glucose medium. inhibition of the nicotinamide effect, % at 10 µM. actives 0.68% (n = 130,000). AID 775, 2007;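 active = inhibition above a set limit, placed 3 SD over the median of all compounds, cut at about 26% in these data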;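 note: 0% = nicotinamide-treated wells and 100% = cells grown without nicotinamide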
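assay system = DeaD-strain S. cerevisiae | buffer or medium = restrictive glucose medium | reagent = 1.5 mM nicotinamide | compound = 10 µM single point, 0.25% DMSO | incubation = 48 h compound exposure at 30 °C, humidified | signal = OD615 measurement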
Efa HMGR inh: inhibitors of E. faecalis class II HMGR, primary screen, biochemical, Enterococcus faecalis. HMG-CoA reductase (Enterococcus faecalis, mvaE). purified E. faecalis HMGR, NADPH absorbance 340 nm kinetic. inhibition, % at 10 µM. actives 0.41% (n = 190,000);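 active = inhibition above a set limit, the median over all tested compounds plus 3 SD, cut at about 9.5% in these data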;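 note: enzyme runs in reverse so mevalonate oxidation gives rising NADPH absorbance; 0% = complete reaction with DMSO and 100% = background rate lacking mevalonate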
b-catenin transl: modulators of beta-catenin nuclear translocation, primary screen, imaging, HeLa cells, immunofluorescence, high-content; nuclear translocation activity, % at 5 µM; actives 0.3% (n = 190,000); AID 1665, 2009;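 active = nuclear translocation activity above 50% at 5 µM, with a well cell count of 50 or more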;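 note: per-cell ratio of nuclear to cytoplasmic median beta-catenin stain intensity; plate controls were DMSO negative control for no effect and GSK-3 inhibitor IX positive control for full effect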
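Technique: fluorescence imaging of beta-catenin antibody stain plus DAPI / Material: human HeLa cell line / Incubation: compound treatment 24 h, 37°C, 5% CO2 / Read-out basis: % activation of per-cell nuclear versus cytoplasmic median beta-catenin signal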
MT stabilizer: microtubule stabilizers in HeLa cells, primary screen, imaging, high-content imaging. % tubulin-high responders, % at 10 µM. HeLa tubulin immunostaining HCS, 24 h; share of cells brighter than vehicle mean+2SD. actives 0.83% (n = 200,000);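 active = plate Z-score above 3 for both tubulin-high and condensed-nucleus cell shares, with cell loss under 80%, at 10 µM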;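 note: anti alpha tubulin signal scored within the nucleus-defined area of each cell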
RAM network inh: inhibitors of the yeast RAM network, primary screen, dse1pr::URA3 reporter, 5-FOA selection; S. cerevisiae dse1pr::URA3 reporter, 5-FOA growth OD615, 2 d; analog-sensitive cbk1-as2 kinase mutant strain; inhibition, % at 50 µM; actives 1.8% (n = 190,000); AID 868, 2007;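 active = inhibition above a set limit, 3 SD over mean compound inhibition, cut at about 8.4% in these data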;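 note: 0% = DMSO-only wells with no growth and 100% = 10 µM 1-NA-PP1 full growth; inhibition rescues growth on 5-FOA so higher OD means more RAM inhibition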
* hit, by the source's call; nt = no result given. In the library only some 3.5% were active in any assay of this set; here they are far more common.

SMILES | BB579 growth dn | Yeast life ext | Efa HMGR inh | b-catenin transl | MT stabilizer | RAM network inh
CC(=O)c1cccc(NC(=O)Nc2ccc3c(c2)N(C)C(=O)CS3)c1 | -54 | -18 | 1 | 1 | 2 | 8.5*
CC(C)C1C(c2ccccc2)N(C)C(c2ccccc2)CC1(O)c1ccccc1 (stereo not drawn) | -69 | 46* | 0 | -4 | 3 | 0
O=C(CCl)NC(=O)NC12CC3CC(CC(C3)C1)C2 | 15 | 35* | -2 | 1 | 3 | 1
CCCn1nc(NC(=O)c2ccccn2)c2cc3cc(C)ccc3nc21 | -29 | -5 | 2 | -3 | 2 | 9.2*
CC(C)CNC(=O)c1c(N)n(/N=C/c2cccnc2)c2nc3ccccc3nc12 | nt | nt | nt | -3 | nt | nt
O=C(Cn1c2c(c(-c3ccccc3Cl)cc1=O)CCC2)NCCCN1CCOCC1 | nt | nt | nt | 1 | nt | nt
O=C(N/N=C/c1c(-c2ccccc2)[nH]c2ccccc12)c1cccnc1 | nt | nt | -6 | 39 | 18* | 0
Cc1ccc(-n2ncc3c(NCc4ccco4)ncnc32)cc1C | nt | nt | 0 | 0 | 9.4* | 0
COc1ccc2nc(SCC(=O)N3CC(=O)Nc4ccccc43)c(C#N)cc2c1 | -82 | -14 | 1 | nt | 27* | 2
Cc1cc(C)n(CC(O)COc2ccccc2)n1 (stereo not drawn) | -37 | -24 | 3 | -2 | 3 | 1
COc1ccccc1C1=NOC(COC(=O)c2ccc([N+](=O)[O-])cc2)C1 (stereo not drawn) | nt | nt | nt | 0 | nt | nt
Cc1ccc(NC(=O)CSc2nc3[nH]ncc3c(=O)[nH]2)c(C)c1 | nt | nt | 1 | 0 | 1 | 2
Cc1nn(-c2ccccc2)c(C)c1/C=N/NC(=O)c1cc(C(C)(C)C)[nH]n1 | 0 | -5 | -2 | 0 | 3 | 0
COC(=O)C(C)Oc1ccc(Oc2nc(Cl)ccc2Cl)cc1 (stereo not drawn) | nt | nt | 3 | -3 | 4 | 2
CSc1nc(N(C)NC(=O)c2ccccc2)c2ccccc2n1 | -66 | -13 | 0 | 54* | 33* | 1
CC[n+]1c(/C=C/Nc2ccccc2)sc2ccccc21 | -9 | 5 | -2 | 11 | 18 | 0
Cc1ccc(C)c(NC(=S)NCC(c2ccccc2)N(C)C)c1 (stereo not drawn) | nt | nt | -4 | -4 | 6 | 1
CN(C)S(=O)(=O)c1ccc(Cl)c(NC(=O)CSc2nc3c(cc2C#N)C(=O)CC(C)(C)C3)c1 | -26 | 0 | 2 | nt | 4 | 9.1*
COc1ccccc1C(=O)N/C(=C\c1ccc(Br)cc1)C(=O)N1CCCC1 | nt | nt | nt | 1 | nt | nt
CCCOc1ccc(/C=N/Nc2cccc([N+](=O)[O-])c2)c(O)c1 | -65 | -1 | -1 | 0 | 3 | 8.9*
O=C(NCCc1ccccc1)C1CCC(CNS(=O)(=O)c2cccs2)CC1 (stereo not drawn) | nt | nt | 3 | -1 | 3 | 4
Cc1nc(-c2ccccc2)sc1C(=O)O | nt | nt | 5 | 2 | 3 | 0
CCS(=O)(=O)n1nc(-c2ccc(Cl)cc2)nc1SCc1ccccc1 | 75* | nt | 6 | -1 | 4 | -2
COc1ccc(C(=O)C2CCCN(Cc3c[nH]c4ccccc34)C2)c(OC)c1 (stereo not drawn) | nt | nt | -1 | 0 | 2 | 1
O=C(NCCCN1CCOCC1)C(=O)N/N=C/c1c(Cl)cccc1Cl | nt | nt | -1 | 1 | 2 | 1
SMILES | BB579 growth dn | Yeast life ext | Efa HMGR inh | b-catenin transl | MT stabilizer | RAM network inh
COc1ccc(CCC(=O)O)cc1OC | nt | nt | nt | 1 | nt | nt
CCCC1CCc2c(sc(NC(=O)OCC)c2C#N)C1 (stereo not drawn) | -27 | nt | -6 | 0 | 52* | 2
COc1ccc(C(=O)O)cc1S(=O)(=O)Nc1cccc(C(F)(F)F)c1 | -16 | -15 | 1 | -8 | 6 | 2
CSCCC(NS(=O)(=O)c1ccc(Cl)cc1)C(=O)OCC(=O)c1ccc(F)cc1 (stereo not drawn) | -25 | 36* | -6 | 1 | 2 | 8
CCOc1ccc(NCc2nnc(SCC(=O)Nc3cc(C)on3)n2-c2ccc(OC)cc2)cc1 | -21 | -7 | -5 | -2 | 2 | 0
COc1cc(C)c(C(C)C)cc1S(=O)(=O)n1cnc(C)c1 | -21 | -5 | -3 | 93* | 14* | 0
COc1cc(Nc2ccc(C(=O)O)cc2[N+](=O)[O-])cc(OC)c1 | -72 | 7 | -2 | 2 | 4 | 10*
COc1ccc(Nc2nc3cc(C)ccc3cc2C#N)c(OC)c1 | nt | nt | -3 | 23 | 21* | 3
COc1ccc(OC)c(-c2csc(N(Cc3ccco3)C(=O)c3cccs3)n2)c1 | -16 | -9 | -5 | 0 | 2 | 9.1*
CC(=O)Nc1ccc2nc(CN3CCC(CO)(CCc4ccccc4)CC3)ccc2c1 | nt | nt | nt | 0 | nt | nt
Cc1ccc(S(=O)(=O)c2ccc(C)cc2)cc1 | -17 | 58* | 2 | nt | 1 | 2
CN(Cc1ccc(F)cc1)C(=O)c1ccc2c(c1)NC(=O)CS2 | nt | nt | 12* | -1 | 3 | 1
N#CC(C(=O)OC1CCCCC1)c1nc2ccccc2nc1N1CCOCC1 (stereo not drawn) | -27 | 7 | -7 | -2 | 4 | 3
O=C(O)c1cc2c([nH]c1=O)CCCC2 | -30 | -10 | 2 | nt | 3 | 2
O=C(N/N=C/c1sc2ccccc2c1O)c1ccccc1 | 10 | 1 | 1 | nt | 8 | 2
O=C(NCc1ccco1)C1CCCN1C(=O)Nc1ccccc1Cl (stereo not drawn) | nt | nt | -1 | 0 | 1 | 1
COc1ccc(N(CC(=O)N2CCc3ccccc32)S(=O)(=O)c2c(C)nn(C)c2C)cc1 | -12 | -6 | -5 | nt | 2 | 8.9*
Cc1ccc(C)c(C2NC(=O)c3ccccc3N2)c1 (stereo not drawn) | nt | nt | nt | 64* | nt | nt
CCN(CC(=O)NC(C)C)C(=O)Cc1ccc(C)c(C)c1 | nt | nt | 3 | 2 | 4 | 5
CCOC(=O)C(C)(C)N(Cc1ccccc1C)S(=O)(=O)c1ccc(Cl)c([N+](=O)[O-])c1 | -58 | 14 | -6 | -2 | 5 | 9.3*
Cc1cc(/C=C(\C#N)C(=O)Nc2ccccc2)c(C)n1-c1ccc(C(=O)O)cc1 | nt | nt | nt | 1 | nt | nt
O=C(Nc1ccc(NC(=S)NC(=O)c2cccs2)cc1)c1ccccc1 | -8 | 1 | -2 | -1 | 2 | 4
COC(=O)C1=C(Nc2ccc(C)cc2)C=C(C)C(C(=O)OC)C1c1ccc(OC)cc1 (stereo not drawn) | -36 | nt | -3 | 72* | 31* | 4
Cc1cc(C)nc(S/C=C/C(=O)c2ccccc2F)n1 | nt | nt | nt | 5 | nt | nt
